Experimental data published in ChEMBL document CHEMBL2202972, “Synthesis and biological evaluation of 2-substituted-4-(3',4',5'-trimethoxyphenyl)-5-aryl thiazoles as anticancer agents” (Bioorg Med Chem, 2012).
pIC50: −log10 of the molar value. Calls of active or inactive are those of the source. No cut-off for these calls is given here.

Experiments:
LoVo = assay: Resistance ratio of IC50 for human doxorubicin-resistant LoVo/DX cells overexpressing P-glycoprotein to IC50 for human LoVo cells; assay type: functional
Bos taurus = species: Bos taurus; assay: Displacement of [3H]colchicine from tubulin in bovine brain at 5 uM DEAE-cellulose filter method
HT-29 [1] = assay: Ratio of CA-4 IC50 to compound IC50 for human HT-29 cells after 72 hrs by MTT assay; assay type: functional
HeLa [2] = assay: Induction of apoptosis in human HeLa cells assessed as effect on caspase-9 activation at 250 to 500 nM after 24 to 48 hrs by Western blot analysis; assay type: functional, cell-based
How it was run: (§1)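 HeLa cells treated for 24 or 48 h, washed twice with ice-cold PBS and lysed on ice 30 min; lysates spun at 15000 ×g, 4 °C. Protein (20 μg) resolved by SDS–PAGE on 7.5–15% gels and blotted to PVDF. Specific primary antibodies for 2 h at room temperature, then peroxidase secondary for 60 min, ECL detection. Membranes stripped and reprobed for β-actin as loading control.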

HeLa [3] = assay: Downregulation of Bcl-2 expression in human HeLa cells at 250 to 500 nM after 24 to 48 hrs by Western blot analysis; assay type: functional, cell-based; how it was run: as §1
HT-29 [4] = assay: Antiproliferative activity against human HT-29 cells after 72 hrs by MTT assay; assay type: functional, cell-based; conditions: HT-29, 72 h
A549 = assay: Ratio of CA-4 IC50 to compound IC50 for human A549 cells after 72 hrs by MTT assay; assay type: functional
HeLa [5] = assay: Effect on cyclin B expression in human HeLa cells at 250 to 500 nM after 24 hrs by Western blot analysis; assay type: functional, cell-based; how it was run: as §1
[6] = Antiproliferative activity against human taxol-resistant A549-T12 cells expressing tubulin mutant gene after 72 hrs by MTT assay; assay type: functional, cell-based; conditions: A549, 72 h
How it was run: (§2)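 Resistant sublines cultured under selection: LoVo^Doxo (doxorubicin-resistant LoVo subclone) in complete Ham's F12 with doxorubicin 0.1 μg/mL; A549-T12 in complete DMEM with taxol 12 nM. Seeded at 8 × 10³ per well, 18 h preincubation, then 72 h compound exposure at 37 °C. MTT read-out.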

MCF7 [7] = assay: Ratio of CA-4 IC50 to compound IC50 for human MCF7 cells after 72 hrs by MTT assay; assay type: functional
HeLa [8] = assay: Induction of apoptosis in human HeLa cells assessed as mitochondrial polarization; assay type: functional, cell-based
[9] = target: T1, M-phase inducer phosphatase 3 (Homo sapiens) (UniProt P30307); assay: Induction of cdc25C phosphorylation in human HeLa cells at 250 to 500 nM after 24 to 48 hrs by Western blot analysis; assay type: cell-based; how it was run: as §1
T1 sequence (whole entry): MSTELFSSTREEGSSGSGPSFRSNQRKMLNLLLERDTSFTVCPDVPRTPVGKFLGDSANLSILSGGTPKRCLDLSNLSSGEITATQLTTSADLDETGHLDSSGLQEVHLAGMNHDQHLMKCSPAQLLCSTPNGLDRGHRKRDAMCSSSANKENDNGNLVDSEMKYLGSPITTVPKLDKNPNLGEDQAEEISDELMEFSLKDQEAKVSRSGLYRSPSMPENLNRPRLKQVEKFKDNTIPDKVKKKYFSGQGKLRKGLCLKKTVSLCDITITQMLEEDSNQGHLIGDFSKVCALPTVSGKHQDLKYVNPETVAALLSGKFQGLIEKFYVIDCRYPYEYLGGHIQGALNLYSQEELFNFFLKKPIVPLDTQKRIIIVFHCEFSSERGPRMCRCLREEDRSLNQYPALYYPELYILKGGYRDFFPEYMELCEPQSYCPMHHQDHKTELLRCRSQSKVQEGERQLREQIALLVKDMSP

[10] = Antiproliferative activity against human vinblastine-resistant CEM/VBL100 cells overexpressing P-glycoprotein after 72 hrs by MTT assay; assay type: functional, cell-based; conditions: CEM/VBL100, 72 h
Jurkat [11] = assay: Cell cycle arrest in human Jurkat cells assessed as decrease in accumulation of cells at G1 phase after 24 hrs by propidium iodide staining based flow cytometric analysis; assay type: functional
How it was run: (§3)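 HeLa or Jurkat cells (5 × 10⁵, exponential growth) treated 24 h with 31–500 nM compound. Cells fixed in ice-cold 70% ethanol, treated with lysis buffer containing RNase A and 0.1% Triton X-100, then stained with propidium iodide. DNA content measured by flow cytometry to give phase distribution. Mean ± SEM of three independent experiments.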

[12] = target: T1, M-phase inducer phosphatase 3 (Homo sapiens); assay: Induction of cdc25C phosphorylation in human HeLa cells assessed as cdc2 kinase dephosphorylation at Tyr15 in human HeLa cells at 250 to 500 nM after 24 to 48 hrs by Western blot analysis; assay type: cell-based; how it was run: as §1
Jurkat [13] = assay: Cell cycle arrest in human Jurkat cells assessed as decrease in accumulation of cells at S phase after 24 hrs by propidium iodide staining based flow cytometric analysis; assay type: functional; how it was run: as §3
HeLa [14] = assay: Cell cycle arrest in human HeLa cells assessed as decrease in accumulation of cells at S phase after 24 hrs by propidium iodide staining based flow cytometric analysis; assay type: functional; how it was run: as §3
HeLa [15] = assay: Ratio of compound IC50 to CA-4 IC50 for human HeLa cells after 72 hrs by MTT assay; assay type: functional
HeLa [16] = assay: Effect on Bax expression in human HeLa cells at 250 to 500 nM after 24 to 48 hrs by Western blot analysis; assay type: functional, cell-based; how it was run: as §1
MCF7 [17] = assay: Antiproliferative activity against human MCF7 cells after 72 hrs by MTT assay; assay type: functional, cell-based; conditions: MCF7, 72 h
HeLa [18] = assay: Induction of apoptosis in human HeLa cells assessed as ROS production; assay type: functional, cell-based
HeLa [19] = assay: Cell cycle arrest in human HeLa cells assessed as accumulation of cells at G2/M phase after 24 hrs by propidium iodide staining based flow cytometric analysis; assay type: functional; how it was run: as §3
HeLa [20] = assay: Antiproliferative activity against human HeLa cells after 72 hrs by MTT assay; assay type: functional, cell-based
PBL = assay: Growth inhibition of PHA-stimulated human PBL after 72 hrs by MTT assay; assay type: functional
Jurkat [21] = assay: Ratio of compound IC50 to CA-4 IC50 for human Jurkat cells after 72 hrs by MTT assay; assay type: functional
Jurkat [22] = assay: Cell cycle arrest in human Jurkat cells assessed as accumulation of cells at G2/M phase after 24 hrs by propidium iodide staining based flow cytometric analysis; assay type: functional; how it was run: as §3
[23] = Antiproliferative activity against human doxorubicin-resistant LoVo/DX cells overexpressing P-glycoprotein after 72 hrs by MTT assay; assay type: functional, cell-based; how it was run: as §2
HL-60 [24] = assay: Antiproliferative activity against human HL60 cells after 72 hrs by MTT assay; assay type: functional, cell-based; conditions: HL-60, 72 h
HL-60 [25] = assay: Ratio of compound IC50 to CA-4 IC50 for human HL60 cells after 72 hrs by MTT assay; assay type: functional
[26] = Inhibition of bovine brain tubulin polymerization preincubated for 15 mins by turbidimetric analysis; parameters: species or system Bos taurus
How it was run: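 Bovine brain tubulin (10 μM) in glutamate buffer preincubated with varying compound concentrations for 15 min at 30 °C, then chilled to 0 °C. GTP 0.4 mM added and mixtures warmed to 30 °C in a spectrophotometer; assembly followed by turbidity at 350 nm.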

HeLa [27] = assay: Downregulation of cyclin B expression in human HeLa cells at 250 to 500 nM after 48 hrs by Western blot analysis; assay type: functional, cell-based; how it was run: as §1
HeLa [28] = assay: Cell cycle arrest in human HeLa cells assessed as decrease in accumulation of cells at G1 phase after 24 hrs by propidium iodide staining based flow cytometric analysis; assay type: functional; how it was run: as §3

inhibition (Bos taurus): 83%
pIC50 (HT-29 [4]): 8.49
Activity [9]: Active
Activity [12]: Active
pIC50 (MCF7 [17]): 7.61
pIC50 (HeLa [20]): 7.88
pIC50 (HL-60 [24]): 8.74
pIC50 [26]: 6.05
Structure (SMILES): CCOc1ccc(-c2sc(NC)nc2-c2cc(OC)c(OC)c(OC)c2)cc1
Ratio IC50 (LoVo): 0.5
Ratio IC50 (HT-29 [1]): 1000
Activity (HeLa [2]): inactive
Activity (HeLa [3]): Active
Ratio IC50 (A549): 5
Activity (HeLa [5]): inactive
pIC50 [6]: 7.67
Ratio IC50 (MCF7 [7]): 15
Activity (HeLa [8]): Active
pIC50 [10]: 8.92
Activity (Jurkat [11]): Dose-dependent effect
Activity (Jurkat [13]): Dose-dependent effect
Activity (HeLa [14]): Dose-dependent effect
Ratio IC50 (HeLa [15]): 2
Activity (HeLa [16]): inactive
Activity (HeLa [18]): Active
Activity (HeLa [19]): Dose-dependent effect
GI50 (PBL): 120 nM
Ratio IC50 (Jurkat [21]): 0.34
Activity (Jurkat [22]): Dose-dependent effect
pIC50 [23]: 7.84
Ratio IC50 (HL-60 [25]): 2
Activity (HeLa [27]): Active
Activity (HeLa [28]): Dose-dependent effect
